Assay [1] is described as follows: Compound was evaluated for the ratio of ED50 of nicotinic agonist (N) and ED50 of muscarinic agonist (M). It counts as functional.
A short description of assay [2]: Equipotent molar ratio (EPMR) between ED50 and ED50 of carbachol calculated through the regression of the angular transformant of the fractional log concentration of agonist. It counts as functional.
For a further assay, the species on record is Cavia porcellus. Put plainly: Potency was evaluated on guinea pig ileum. It counts as functional. The gist of the method:
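Isolated ileum strip in aerated (O₂ with 5% CO₂) Tyrode-type salt solution (glucose 5 mM) at 37 °C. Isotonic contractions recorded at 1 g loading tension. After 30 min equilibration, cumulative concentration-response curves were run without reaching supramaximal concentrations. Potency expressed as equipotent molar ratio versus carbachol. EPMR averages compared by t-test (p < 0.05).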

A short description of assay [3]: Potency was evaluated on frog rectus abdominis. The assay is classed as functional, Rectus abdominis muscle.

Values joined by “and” are separate entries in the source; they are usually repeats but may differ in a detail not shown here. Identical values can stand only once.

On to `C[C@H]1O[C@H](CN(C)C)CS1` (racemic) [listing 1 of 2 here], for which, in assay [1], the Ratio was found to be 61.6.

For `C[C@@H]1O[C@H](C[N+](C)(C)C)CS1` (racemic), the Ratio in assay [1] was found to be 642.

With `C[C@H]1O[C@H](CN(C)C)CS1` (stereo in doubt; (+)-10) [listing 1 of 2 here], the Ratio in assay [1] was 30; in assay [2], 3 and 4.5.

On to `C[C@@H]1O[C@H](C[N+](C)(C)C)CS1` (stereo in doubt; (-)-1), for which the Ratio in assay [1] was found to be 64.

With `C[C@@H]1O[C@H](C[N+](C)(C)C)C[C@H]1O` [MUSCARINE], the Ratio in assay [1] was more than 6300. Besides, the ED50 is reported as 7.94e-08 in the assay listed under Cavia porcellus and more than 0.0005 in assay [3].

Regarding `C[C@@H]1O[C@H](C[N+](C)(C)C)CS1` (stereo in doubt; (+)-1), the Ratio in assay [1] worked out at 537.

In the case of `C[C@H]1O[C@H](CN(C)C)CS1` (stereo in doubt; (+)-10) [listing 2 of 2 here], the ED50 in the assay filed under Cavia porcellus is on record as 6.13e-07; in assay [3] it was 1.84e-05.

For the molecule `C[C@H]1O[C@H](CN(C)C)CS1` (stereo in doubt; (-)-10) [listing 1 of 2 here], the ED50 turned out to be 4.2e-07 in the assay listed under Cavia porcellus and 1.12e-05 in assay [3].

As for `C[C@H]1O[C@H](CN(C)C)CS1` (stereo in doubt; (-)-10) [listing 2 of 2 here], the Ratio in assay [1] is 26.6; in assay [2], 2 and 2.8.

In the case of `C[C@H]1O[C@H](CN(C)C)CS1` (racemic) [listing 2 of 2 here], the ED50 in the assay listed under Cavia porcellus is listed as 2.76e-07; in assay [3], 1.7e-05.

For `C[N+](C)(C)CCOC(N)=O.[Cl-]` [CARBACHOL], the Ratio is 19.2 in assay [1] and 1 in assay [2]. In addition, the ED50 was 2.11e-07 in the assay filed under Cavia porcellus and 4.04e-06 in assay [3].

These data come from ChEMBL document CHEMBL1123362, “Resolution, absolute configuration, and cholinergic enantioselectivity of (+)- and (-)-cis-2-methyl-5-[(dimethylamino)methyl]-1,3-oxathiolane methiodide” (1986).
